Measurements pooled from the literature.
Target: Serine/threonine-protein kinase WNK4 (WNK4, Homo sapiens, UniProt Q96J92)

O=C(Nc1ccc(Oc2ccc(F)cc2)cc1)N1CCc2ncccc2[C@H]1c1ccc(F)cc1
remaining binding (cell-free assay, competition with immobilised ligand; 1 µM): 85%

COc1cnc(Nc2cccc(S(N)(=O)=O)c2)nc1N1CCN(c2ccccc2)C(=O)C1
remaining binding (binding, competition with immobilised ligand; 1 µM): 89%

O=C(NCCCN1CCOCC1)c1ccc(Nc2nccc(-c3cc4ccccc4s3)n2)cc1
remaining binding (binding, competition with immobilised ligand; 1 µM): 71%

O=C(NCC1CCOCC1)c1n[nH]cc1NC(=O)c1c(F)cccc1F
remaining binding (binding, competition with immobilised ligand; 1 µM): 86%

COc1ncc2cc3ccccc3nc2c1C#N
remaining binding (cell-free assay, competition with immobilised ligand; 5 µM): 80%

CNC(=O)[C@@H]1CC[C@@H](n2c(-c3ccc4cnccc4c3)nc3ccc(C(=O)NCc4cccc(C(N)=O)c4)cc32)C1
remaining binding (binding, competition with immobilised ligand; 1 µM): 100%

CN(CCCC(F)(F)F)c1nccc(-c2cnn3ncccc23)n1
remaining binding (binding; 1 µM): 91%

Cc1cnc(Nc2ccc(C(=O)N3CCC(N4CCCC4)CC3)cc2)nc1-c1cc2ccccc2s1
remaining binding (binding, competition with immobilised ligand; 1 µM): 73%

CN(C)c1ncc(F)c(-c2cnn3ncccc23)n1
remaining binding (binding; 1 µM): 91%

CCCCN(CCCC)C(=O)CN1C[C@H](c2cc(OC)c3c(c2)OCO3)[C@@H](C(=O)O)[C@@H]1CC(C)(C)CCC
remaining binding (cell-free assay, competition with immobilised ligand; 1 µM): 97.9%

C[C@H]1CCN(c2nccc(-c3cnn4ncccc34)n2)C1
remaining binding (binding; 1 µM): 79%

CSc1cccnc1N1CCN(Cc2nc3ccccc3[nH]2)CC1
remaining binding (cell-free assay, competition with immobilised ligand; 1 µM): 91%

O=C(c1ccc(Nc2nccc(-c3cc4ccccc4s3)n2)cc1)N1CCC(N2CCCC2)CC1
remaining binding (binding, competition with immobilised ligand; 1 µM): 92%

CN(c1nccc(-c2cnn3ncccc23)n1)C1CC1
remaining binding (binding; 1 µM): 100%

CC1=C(C#N)[C@@H](c2ccc3[nH]nc(C)c3c2)C(C#N)=C(c2ccc(Cl)cc2)N1
remaining binding (cell-free assay, competition with immobilised ligand; 1 µM): 100%

N[C@H]1CCN(c2nccc(-c3cnn4ncccc34)n2)C1
remaining binding (binding; 1 µM): 84%

CN(C)CC#Cc1ccc(OCCCc2sc(N3CCc4cccc(C(=O)Nc5nc6ccccc6s5)c4C3)nc2C(=O)O)c(F)c1
remaining binding (cell-free assay, competition with immobilised ligand; 1 µM): 81%

F[C@@H]1CCN(c2nccc(-c3cnn4ncccc34)n2)C1
remaining binding (binding; 1 µM): 91%

Cc1nc(N2CC[C@@H](O)C2)ncc1-c1cc(C(F)(F)F)cc2[nH]ncc12
remaining binding (binding, competition with immobilised ligand; 1 µM): 95%

c1cncc(-c2cccc(Nc3nccc(NC4CCCCC4)n3)c2)c1
remaining binding (binding, competition with immobilised ligand; 10 µM): 100%
